Screens as filed in PubChem BioAssay.
Most compounds without a hit are left out; they make up all but 1.5% or so of the library.
Lipid droplet – inhibitors of hepatocyte lipid droplet formation, primary screen, imaging, high-throughput imaging, BODIPY stain; AML12 mouse hepatocytes, oleate lipid droplets; AID 1656, 2009; inhibition, % at 6.5 µM; 0.4% of 240,000 active;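 active means lipid droplet intensity inhibited by at least 50%, with more than 500 cells counted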
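Assay system: AML12 mouse liver cells | Compound: 6.5 µM single-point dosing | Schedule: Overnight exposure | Technique: Fluorescence imaging, 20x objective, two fields per well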
TAG inh – inhibitors of triacylglycerol accumulation, primary screen, cell-based, uHTS, fluorescence, H9c2; H9c2 cells, Nile Red lipid (TAG) fluorescence; cells loaded with 200 µM oleic acid; 0.66% of 230,000 active; inhibition, % at 12.5 µM;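 active means pattern-corrected inhibition of lipid staining of at least 50% with the nuclear-stain viability signal not falling by more than 50%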;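 further: 0% = DMSO wells and 100% = triacsin C control wells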
Platelet DG rel – inhibitors of platelet dense granule secretion, primary screen, cell-based, MLPCN, human platelets. inhibition, %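 (compounds screened at 7.5 µM in platelet-rich plasma)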. 0.22% of 300,000 active. human platelet-rich plasma, SFLLRN dense granule ATP release, luminescence;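 active means mean replicate score, as percent of positive control, at or above 50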
PPC-1+TRAIL kill – compounds killing PPC-1 cancer cells with TRAIL present, primary screen, TRAIL potentiator project, ATPLite luminescence, uHTS | cell killing (% activity), % at 4 µM or 5 µM | 0.41% of 220,000 active | PPC-1 cells + TRAIL, ATPLite viability luminescence | AID 1443, 2008;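 active means cell killing above 50% in the first pass at 4 µM, then a duplicate retest at 5 µM averaging 50% or more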;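 further: plate controls were cells with TRAIL plus DMSO for no effect and medium-only wells lacking cells for full effect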
STAT3 inh – IL-6 driven STAT3 reporter inhibitors, primary screen, U3A cells, luciferase, luminescence, MLSCN library; IL-6 STAT3-luciferase reporter; host cell line lacks STAT1; inhibition, % at 5.5 µM; 0.89% of 190,000 active; AID 862, 2007;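 active means inhibition above the mean inhibition across all screened compounds plus 3 SD, cut at about 44% in these data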;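 further: 0% = DMSO only wells and 100% = 100 µM nifuroxazide control wells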
STAT1 blocker – STAT1 signaling inhibitors, primary screen, cell-based, HTS, luciferase reporter | inhibition, % at 5.5 µM | 0.35% of 200,000 active | AID 920, 2007 | NIH 3T3 STAT1-luciferase reporter, IFN-gamma, luminescence;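 active means inhibition above a set limit, the mean inhibition across all tested compounds plus 3 SD, cut at about 34% in these data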;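 further: 0% = IFN-gamma with DMSO and 100% = IFN-gamma with 300 µM nifuroxazide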
An asterisk follows results filed as active; i = inactive; · = no result shown.

SMILES	Lipid droplet	TAG inh	Platelet DG rel	PPC-1+TRAIL kill	STAT3 inh	STAT1 blocker
OCCN1CCN(CC(O)COc2ccc(Cl)cc2)CC1 (stereo unspecified)	7.6	14.9	50.3*	-18.6	0.2	-6.1
CCN(CC)CCn1c2c(c(SCC(=O)Nc3ccc(C)c(F)c3)nc1=O)CCC2	·	11.5	-7.4	·	·	·
CC1(C)CC(=O)C=C(C#CC2(O)CCCCC2)C1	·	56.5*	·	·	·	·
CC1CCC(C(C)C)C(OC(=O)Cn2c(-c3ccc(Br)cc3)[n+](C)c3ccccc32)C1 (stereo unspecified)	-16.2	88.8*	3.5	49.7	11.8	1.2
Cc1cc(-c2ccc(N3CCOCC3)cc2)nc2ccccc12	-1.9	·	5.9	30.2	-14.8	-32.9
Cc1cccc(Oc2nc3ccccn3c(=O)c2/C=C(\C#N)C(=O)NC2CCS(=O)(=O)C2)c1C (stereo unspecified)	-1.7	·	56.7*	·	·	·
O=C(Nc1nc2ccccc2s1)c1cnccn1	1.2	·	8.0	37.3	36.0	-17.8
Cc1ccc(NC(=O)c2noc3c2CCC3)cc1C	5.1	-5.1	12.9	17.2	13.7	-11.2
O=C(Nn1cnnc1)c1ccccc1CCc1ccccc1	4.4	-36.5	61.7*	13.1	6.8	6.4
Cc1cccc(NC(=O)c2nc[nH]c2C(=O)NCCCCNC(=O)c2[nH]cnc2C(=O)Nc2cccc(C)c2)c1	·	77.6*	·	·	·	·
CC(C)c1ccc2oc3nc(N)c(C(=O)O)cc3c(=O)c2c1	7.3	·	6.0	83.4*	·	·
O=C(Cn1ncc(Cl)c(Cl)c1=O)N1CCN(Cc2ccccc2)CC1	19.4	63.6*	-2.1	18.8	-2.6	12.5
CC(=NNc1nc2ccccc2s1)c1ccncn1	·	63.7*	·	·	·	·
CCc1ccc(/C=C/C(=O)C2C(=O)c3ccccc3C2=O)cc1	·	·	9.0	23.6	51.6*	38.7*
N#CC1=C(N)OC2=C(CCc3ccccc32)C1c1ccccc1 (stereo unspecified)	100.8*	·	-13.1	13.5	-10.5	-5.0
O=C(O)c1cnc2ccc(Cl)cc2n1	·	-1.1	·	·	·	·
COc1ccc(CCNC(=O)CSc2nc(N)c3c(C)c(C)oc3n2)cc1OC	-6.7	-2.1	73.8*	3.6	2.5	7.7
CC(=O)Nc1ccc(CN(C)c2c(C)nc3ccc(C(=O)N(C)Cc4ccccc4)cn23)cc1	·	-7.4	·	·	·	·
COc1cc(C(=O)NC2CCCC(C)C2C)ccc1OCC(=O)N1CCOCC1 (stereo unspecified)	·	-3.8	·	·	·	·
O=C(NCC(=O)N1CCN(c2ncccn2)CC1)c1ccccc1OC(F)F	·	-13.1	·	·	·	·
COc1ccc(-c2cc(C(F)(F)F)nc(S(=O)(=O)CCC(=O)N3CCOCC3)n2)cc1	-19.8	1.9	133.8*	-1.6	16.7	24.6
Cc1ccc2nc(-c3cccnc3)oc2c1	·	9.3	4.9	14.9	20.9	-30.3
O=C(NC(=S)Nc1ccccc1)c1ccc(-c2ccccc2)cc1	-6.2	·	3.3	53.6*	4.1	-12.4
CCN1CCN(Cc2ccc(NC(=O)c3ccc(C)c(NC(=O)c4c[nH]c5cc(C(F)(F)F)ccc5c4=O)c3)cc2C(F)(F)F)CC1	3.7	138.9*	3.4	26.9	·	·
CCCCCC[N+](C)(C)CC/C=C1/c2ccccc2Sc2ccc(Cl)cc21	-4.9	55.8*	6.2	12.8	·	·
SMILES	Lipid droplet	TAG inh	Platelet DG rel	PPC-1+TRAIL kill	STAT3 inh	STAT1 blocker
CSC(=S)NN=C(C)c1cccc(C)n1	·	55.4*	·	·	·	·
COc1ccc(/C=C/C(=O)c2cc(F)ccc2OC(=O)c2ccccc2OC)cc1OC	-239.8	56.5*	-4.0	·	-44.6	-3.1
COc1cccc(/C=N/Nc2ncccc2[N+](=O)[O-])c1OC	0.8	12.5	81.9*	23.5	·	·
O=C(CCCN1C(=O)/C(=C/c2ccccc2Cl)SC1=S)NNC(=O)c1ccc(Cl)cc1Cl	-3.9	-7.6	53.1*	9.1	·	·
CCOc1ccc(NS(=O)(=O)c2ccc(C(=O)NCC(c3ccc(OC)cc3)N3CCCC3)cc2)cc1 (stereo unspecified)	·	-5.2	11.5	·	·	·
CCC(C)(C)C1CCC2(CC1)NC(=O)N(CC(=O)N1CCN(c3ccccc3OC)CC1)C2=O (stereo unspecified)	·	30.0	·	·	·	·
Cc1ccsc1C(=O)Nc1ccc(OCc2ccccc2)cc1	-9.7	·	78.9*	·	·	·
COc1ccc(CCNc2nc(C)nc3c2oc2ccccc23)cc1OC	-10.0	-30.5	2.6	22.6	34.3	16.1
Cc1ccc(-c2cnn(-c3ccccc3)c2N)cc1	-2.9	·	52.3*	·	·	·
Cc1ccc(S(=O)(=O)N2c3ccccc3OCC2c2ccccc2)cc1 (stereo unspecified)	0.8	-36.6	2.5	3.4	16.0	5.5
O=S(=O)(Nc1cc(Sc2cccc3cccnc23)c(O)c2ccccc12)c1ccccc1	-11.5	·	-0.8	70.0*	-96.3	4.5
N#C/C(=C\c1cccn1S(=O)(=O)c1cccc([N+](=O)[O-])c1)S(=O)(=O)c1ccc(F)cc1	·	-8.3	·	·	·	·
CC(C)C[C@@H](CNCC(=O)[C@H](Cc1ccccc1)NC(=O)c1[nH]cnc1C(=O)N[C@@H](C)CN)NC(=O)c1nc[nH]c1C(=O)N[C@@H](C)C(=O)O	·	0.3	·	·	·	·
CCCS(=O)(=O)NC(=O)C1(C)CCCN(C(=O)c2c(-c3ccccc3)noc2C)C1 (stereo unspecified)	·	5.9	·	·	·	·
C(=NNc1nnn(Cc2ccccc2)n1)c1ccccc1	·	12.0	·	·	·	·
Cn1c(=O)c2nc(NCc3ccccc3)sc2n(C)c1=O	·	7.3	·	·	·	·
CC1Oc2ccc(C#N)cc2N(Cc2cccc(F)c2)C1=O (stereo unspecified)	·	5.4	·	·	·	·
COc1ccc(OCc2cccc(C(=O)Nc3cc(C)on3)c2)cc1	2.6	·	7.1	20.6	69.0*	58.0*
COc1ccc(CCNc2ncnc3c2oc2ccccc23)cc1OC	·	·	0.2	5.1	79.8*	24.9
NC(=O)c1cccc(-c2ccnc3c2CC(C(=O)Nc2cccc(Oc4ccccc4)c2)O3)c1 (stereo unspecified)	·	11.5	·	·	·	·
COCCCN=C1NN=C(c2cc(C)n(-c3ccccc3)c2C)CS1	1.6	·	0.2	20.0	-13.2	-12.4
Cn1c2c(c3ccccc31)CCN(CCCCN1CCN(c3ccccc3)CC1)C2=O	·	-56.0	·	·	·	·
COC(=O)Cc1ccc(NC(=O)c2ccc(C(C)(C)C)cc2)cc1	9.2	72.5*	-3.1	39.5	84.6*	43.8*
CCCS(=O)(=O)NC(=O)C1(C)CCCN(C(=O)c2cc(F)ccc2C)C1 (stereo unspecified)	·	-2.0	·	·	·	·
COCCCN=C1NN=C(c2cc(C)n(-c3ccccc3F)c2C)CS1	7.8	11.8	0.8	41.3	51.5*	44.8*
SMILES	Lipid droplet	TAG inh	Platelet DG rel	PPC-1+TRAIL kill	STAT3 inh	STAT1 blocker
CC(C)COC(=O)N1CCCCC1c1cc(C(=O)NCc2ccc(F)cc2)no1 (stereo unspecified)	·	5.6	·	·	·	·
CC(C)NC(=O)c1cc2c(s1)CCCC2	-2.0	-0.6	0.5	21.9	3.3	4.7
N#Cc1ccc(-c2cccs2)nc1SCc1cccnc1	-10.8	53.3*	-4.8	-0.2	·	·
CCOC(=O)C1CCN(c2ncnc3cc(OC)c(OC)cc23)CC1	0.0	2.4	58.0*	-2.5	·	·
O=c1[nH]c(N2CCN(c3ccccc3)CC2)nc2c1CCCC2	13.1	·	7.2	-11.2	28.5	26.5
CN(C)C(=O)c1ccc(-n2cnc3ccccc3c2=O)cc1	5.3	-19.0	3.3	15.0	3.7	-14.8
